This note sets out measurements from ChEMBL document CHEMBL1128395, “Design and synthesis of novel inhibitors of HIV-1 reverse transcriptase” (J Med Chem, 1995).

Assay [1] deals with Human immunodeficiency virus type 1 reverse transcriptase (Human immunodeficiency virus 1, UniProt Q72547). The assay can be described thus: Inhibitory activity against HIV-1 Reverse transcriptase. The gist of the method: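 Cell-free HIV-1 reverse transcriptase inhibition assay, with TIBO and BI-RG-587 run as reference inhibitors. IC50 is the inhibitor concentration giving 50% enzyme inhibition, taken as the mean of at least two independent assays.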

For another assay, the system named is MT4. The assay can be described thus: Compound was evaluated for effective concentration required to achieve 50% protection of MT-4 cells against cytopathic effect of HIV-1. The following applies: Homo sapiens. Type of assay: functional, cell-based. In general terms: Cytopathic effects are the visible damage that an infection or toxin causes in cultured cells.

What is called IC50 is the midpoint of a concentration-inhibition curve. Low readings indicate inhibition by little substance, high ones a need for much substance. With `CC(=O)OCCOCn1c2c(c(=O)[nH]c1=O)C(c1ccccc1)Nc1ccccc1S2` (configuration not stated), the IC50 in assay [1] was greater than 100 µM.
Still for that read-out and setting: next, `CC(=O)OCCOCn1c2c(c(=O)[nH]c1=O)C(=O)Nc1ccccc1S2`: greater than 100 µM.
Take `O=c1[nH]c(=O)n(COCCO)c2c1C(c1ccc([N+](=O)[O-])cc1)Nc1ccccc1S2` (configuration not stated): the IC50 in assay [1] is greater than 100 µM.
The same measure, in the same setting: under `CCOCCOCn1c2c(c(=O)[nH]c1=O)CNc1ccccc1S2` stands 0.64 µM; under `O=c1[nH]c(=O)n(COCCO)c2c1CNc1ccccc1S2`, greater than 100 µM; under `O=c1[nH]c2c(c(=O)[nH]1)CNc1ccccc1S2` [PYRIMIDOBENZOTHIAZEPINE], greater than 100 µM.
Same read-out and setting: next, `CC(=O)OCCOCn1c2c(c(=O)n(C)c1=O)CNc1ccccc1S2`: greater than 100 µM.
Usually EC50 stands for the concentration that produces a half-maximal response. Read a high EC50 as weaker potency. Consider `Cc1c(O)nc(O)nc1Sc1ccccc1`, for which the EC50 in the assay on MT4 was greater than 250 µM.
Compound `O=c1[nH]c(=O)n(COCCO)c2c1C(c1ccccc1)Nc1ccccc1S2` (configuration not stated) had a half-inhibitory concentration (IC50) in assay [1] greater than 100 µM.
The same measure, in the same setting: under `CC(=O)OCCOCn1c2c(c(=O)[nH]c1=O)CNc1ccccc1S2` stands 11.5 µM; under `CC(=O)OCCOCn1c2c(c(=O)[nH]c1=O)CN(C)c1ccccc1S2`, 14.7 µM.
In assay [1], `CCOCn1c2c(c(=O)[nH]c1=O)CNc1ccccc1S2` displayed an IC50 of 50.2 µM.
